Screening results as filed in PubChem BioAssay.
APJ antag: antagonists of human apelin receptor APJ, primary screen, CHO-K1 cells, beta-arrestin complementation, luminescence | P35414 | inhibition, % at 20 µM | actives 0.32% (n = 330,000);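 active = inhibition above about 40% at 20 µM, limit read from the data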;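 also: cells challenged with 10 nM apelin-13 agonist together with compound; plate controls were apelin-13 plus DMSO wells for no effect and DMSO wells lacking apelin-13 for full effect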
Target sequence (P35414 whole entry, looked up): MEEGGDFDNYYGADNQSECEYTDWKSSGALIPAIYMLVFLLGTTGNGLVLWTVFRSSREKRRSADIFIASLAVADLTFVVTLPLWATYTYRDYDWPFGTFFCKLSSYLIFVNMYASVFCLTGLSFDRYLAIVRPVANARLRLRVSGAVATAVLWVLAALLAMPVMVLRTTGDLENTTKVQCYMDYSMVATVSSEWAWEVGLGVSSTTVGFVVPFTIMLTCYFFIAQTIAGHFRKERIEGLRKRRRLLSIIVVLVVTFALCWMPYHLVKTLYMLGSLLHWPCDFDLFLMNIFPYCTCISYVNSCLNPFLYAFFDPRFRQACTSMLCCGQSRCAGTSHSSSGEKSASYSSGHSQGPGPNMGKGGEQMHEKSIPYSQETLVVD
CCR6 antag: CCR6 receptor antagonists, primary screen, cell-based, CHO-K1, luminescence, beta-arrestin, uHTS. C-C chemokine receptor type 6 (Homo sapiens), P51684. CHO-K1 CCR6 PathHunter beta-arrestin, CCL20-stimulated. inhibition, % at 20 µM. actives 0.49% (n = 340,000);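 active = compounds whose inhibition of the agonist-driven luminescence signal at 20 µM reaches about 50%, limit read from the data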;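 also: cells stimulated with CCL20 at 14 nM final; plate controls were DMSO with CCL20 for no effect and DMSO without agonist for full effect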
CXCR6 block: CXCR6 receptor inhibitors, primary screen, cell-based, beta-arrestin, luminescence, CHO-K1 PathHunter, 1536-well; inhibition, % at 20 µM; actives 0.36% (n = 360,000); AID 602244, 2012; in the data active = inhibition above about 34%, passing the limit was not always enough;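 also: antagonist mode with CXCL16 agonist at 10 nM final; 0% = 10 nM CXCL16 with DMSO and 100% = unstimulated wells without agonist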
B2AR ag: beta2AR agonists driving receptor internalization, primary screen, cell-based, FAP fluorogen, flow cytometry | Beta-2 adrenergic receptor (Homo sapiens), P07550 | Am2.2-beta2AR cells | response, % (concentration not given with the values) | actives 0.43% (n = 340,000);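 active = response above a set limit, near 3 SD of response in nonfluorescent compounds, cut at about 42% in these data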
EBI2 block: EBI2 receptor antagonists, beta-arrestin recruitment, primary screen, cell-based, luminescence, 7a,25-OHC stimulation, uHTS; inhibition, % at 5 µM; 7a,25-OHC stimulated; actives 0.81% (n = 360,000); in the data active = inhibition above about 38%;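 also: enzyme fragment complementation signal reports receptor beta-arrestin coupling in cells; 0% = agonist plus DMSO wells and 100% = wells without agonist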
APJ agonist: agonists of human apelin receptor APJ, primary screen, CHO-K1 cells, PathHunter beta-arrestin, luminescence | P35414 | 0% DMSO wells, 100% apelin | activation, % at 20 µM | actives 0.11% (n = 330,000) | AID 2520, 2010;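 active = activation more than six SD over the plate average, tested at 20 µM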;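 also: 0% = DMSO alone and 100% = apelin-13 at 10 nM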
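Material: CHO-K1 APJ beta-arrestin complementation cell line; Input: cell density 1000 per well; Incubation: compound stimulation 90 min at 25 °C, detection 60 min; Signal: luminescence from split beta-galactosidase complementation, Galacton Star/Emerald II substrate; Controls: DMSO-only wells as negative, 10 nM Apelin-13 as positive control.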
APJ ag conf: agonists of human apelin receptor APJ, confirmation, cell-based, single concentration, CHO-K1, beta-arrestin, luminescence. shares compounds with APJ agonist. activation, % at 20 µM. CHO-K1 APJ PathHunter beta-arrestin. actives 10% (n = 310);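 active = activation above 40%, taking the highest of four retests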;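 also: plate controls were DMSO wells for no effect and apelin-13 at 10 nM for full effect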
* hit, by the source's call; · = no result shown. The list is not random: actives were taken first. Their share in the collection is about 1.8%.

SMILES | APJ antag | CCR6 antag | CXCR6 block | B2AR ag | EBI2 block | APJ agonist | APJ ag conf
N#CC1=C(c2ccccc2)/C(=C/c2ccccc2)OC1=O | -18 | 64* | 35 | 36 | 5 | 17* | 12
O=C(/C=C/c1cccc([N+](=O)[O-])c1)N1CCN(c2ccc(F)cc2)CC1 | 8 | 6 | -7 | 4 | 18 | -3 | ·
COc1ccccc1Nc1nc(-c2c(C)[nH]c3ccccc23)cs1 | · | 5 | -5 | -1 | 9 | · | ·
COc1ccc(NC(=O)c2ccsc2NC(C)=O)cc1 | 1 | -7 | -7 | 2 | 0 | -1 | ·
Oc1nc(Nc2ccccc2)sc1/C=C1\C=Nc2ccccc21 | 1 | 9 | 8 | 30 | 20 | -5 | ·
CC1Cc2cc(/C(O)=C3/C(=O)C(=O)N(CCCN4CCOCC4)C3c3ccc(C(C)C)cc3)ccc2O1 (centres undefined) | -15 | 9 | 1 | 4 | -13 | 4 | ·
Cc1ccc2c(c1)C(=O)C(=O)N2c1ccc(C(F)(F)F)cc1 | 17 | 9 | 18 | 2 | -8 | -7 | ·
CCOc1cc(/C=N/NC(=O)c2c(-c3ccccc3)noc2C)ccc1O | -14 | 8 | 10 | -20 | 11 | -5 | ·
O=C(CCCN1CCN(c2ccccc2)CC1)c1ccc(F)cc1 | · | · | 2 | · | -7 | · | ·
COc1ccc(-c2nn(-c3ccccc3)cc2/C=N/N2C(=O)CSC2=S)cc1 | -62 | -9 | -12 | 11 | -10 | 18* | 22
O=C(CCC(=O)OCC(=O)c1ccc([N+](=O)[O-])cc1)NC1CCCCC1 | -13 | -4 | -7 | 2 | -9 | 0 | ·
O=C(Nc1ccccc1)Nc1nnc([C@@H]2C[C@H](O)[C@@H](CO)O2)s1 | · | · | -2 | · | -4 | · | ·
COc1ccc(/C=N/Nc2cc(C)nc3ccc(Br)cc23)cc1 | -6 | 1 | -4 | 37 | -14 | 17* | 37
COC(=O)c1ccc(/C=C/C(=O)OCC(=O)Nc2sccc2C(N)=O)cc1 | -9 | -9 | 2 | 3 | -20 | 31* | 47*
Cc1cccn2c(=O)c3cc(C(=O)NCC4CCCO4)c(=N)n(CCN4CCOCC4)c3nc12 (centres undefined) | -6 | -2 | 8 | -7 | -9 | 31* | -5
Cc1cc2ccccn2c1C(=O)c1nc(NCc2ccco2)ncc1Cl | 14 | 21 | 13 | -6 | 10 | 40* | 40
Cc1ccc(N/C(N)=N/c2nc(C)cc(C)n2)cc1 | -5 | -11 | -20 | -4 | 3 | 1 | ·
COc1ccccc1C(=O)O/N=C(\N)c1ccccc1Cl | -38 | -9 | -6 | 3 | -14 | 3 | ·
CCOC(=O)c1sc(NC(=O)CN2C(=O)NC3(CC(C)CC(C)(C)C3)C2=O)cc1C (centres undefined) | 5 | -15 | 4 | -4 | 2 | 38* | 4
CN(C)S(=O)(=O)c1ccc(-c2csc(N/N=C/c3ccc(O)cc3)n2)cc1 | -99 | 7 | 8 | 47* | -14 | 16* | -2
CCOc1ccccc1-c1nc(-c2ccc(NC(=O)Cc3ccc(OC)cc3)cc2)no1 | -10 | -1 | 0 | -2 | 0 | 22* | 20
COc1cccc2sc3ccc(C#CC4(N)CCCCC4)cc3c(=O)c12 | -7 | 15 | -7 | 26 | 8 | -2 | ·
CC(Oc1cccc(Cl)c1)C(=O)Nc1ccc(S(=O)(=O)N(C)C2CCN(C)CC2)cc1 (centres undefined) | -16 | 6 | -5 | 9 | -11 | 1 | ·
COc1ccccc1C(=O)Nc1nc(-c2ccc(S(=O)(=O)N3CCOCC3)cc2)cs1 | -32 | -7 | -23 | 18 | -37 | 45* | 4
CN(C)CCCN(C(=O)c1ccc(S(=O)(=O)N2CCc3ccccc3C2)cc1)c1nc2ccc(F)cc2s1 | 2 | 6 | -9 | 49* | 14 | 47* | 22
SMILES | APJ antag | CCR6 antag | CXCR6 block | B2AR ag | EBI2 block | APJ agonist | APJ ag conf
N/C(Cc1ccc(Cl)cc1)=N\OC(=O)CCc1ccccc1 | · | · | -14 | · | 4 | · | ·
COc1ccc2nc(SCC(C)=O)c(C#N)cc2c1 | -7 | -2 | -15 | 2 | 12 | 2 | ·
CC1CC(C)CN(S(=O)(=O)c2ccc(C(=O)N(C)Cc3ccccc3)cc2)C1 (centres undefined) | 2 | 3 | 3 | 4 | -1 | -4 | ·
CC(=O)NCCOc1nc(N(C)C)nc(N2CCOCC2)n1 | 20 | -9 | 1 | 0 | -4 | 8 | ·
COc1ccc(N(CC(=O)NCCSCc2cccc(Cl)c2)S(C)(=O)=O)cc1Cl | 9 | 16 | -2 | 8 | 15 | 0 | ·
Cn1ncc2c(O/N=C(\N)c3ccc(C(C)(C)C)cc3)ncnc21 | -65 | -32 | -34 | 49* | 2 | 27* | 62*
O=C(/C=C/c1ccc(OCCCF)cc1)Nc1ccnc(-c2ccncc2)n1 | -24 | -18 | -7 | -3 | 7 | 16* | 36
COCCN1C(=O)COc2ccccc2C1C(=O)Nc1c(C)cccc1C (centres undefined) | · | · | -1 | · | -1 | · | ·
COc1cccc2sc3ccc(NCCC4CCCN4C)cc3c(=O)c12 (centres undefined) | -124 | 15 | -21 | -85 | -4 | 53* | 1
CCN(CC(=O)N1CCCC1)S(=O)(=O)c1cc(C)ccc1OC | 9 | 16 | 4 | 6 | 6 | 30* | 7
CCOC(=O)c1oc2nc3c(cc2c1N)CCCC3 | 2 | 14 | 1 | -2 | 9 | 117* | 3
COc1cc2c3nnc(-c4ccc(F)cc4)c-3cn(Cc3ccccc3)c2cc1OC | 18 | 4 | -4 | -656 | 2 | 24* | 36
N#Cc1ccc(N)cc1OCCCN1CCCCC1 | · | 8 | -3 | -3 | 2 | · | ·
CCCCc1ccc(N/C(N)=N/c2nc(C)cc(C)n2)cc1 | -28 | -2 | 3 | 1 | -18 | 43* | 17
